Assays:
Liver microsome [1] = assay: Metabolic stability assay in rat liver microsomes assessed as parent drug disappearance at 1 uM after 20 mins by HPLC and mass spectrometry method; type: ADME
[2] = Oral bioavailability in Wistar rat at 10 mg/kg; type: ADME, organism-based; conditions: Wistar, in vivo
Method in brief: (§1)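 Rats dosed by iv infusion at 1 mg/kg (n = 2) or orally at 10 mg/kg (n = 3); plasma levels measured, limit of quantification ca. 1 ng/mL.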

[3] = Solubility in neutral pH; type: physicochemical
[4] = Half life in Wistar rat at 1 mg/kg, iv or 10 mg/kg, po; type: ADME, organism-based; conditions: in vivo; method in brief: as §1
Platelet [5] = assay: Inhibition of ADP-induced platelet aggregation in human platelet rich plasma assessed as remaining activity at 100 nM by in-vitro light transmission aggregometry assay; type: functional
Method in brief: (§2)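 Light transmission aggregometry in human platelet-rich plasma; compound incubated, aggregation triggered with 3 µM ADP; remaining activity (RA) recorded at a single compound level (1000, 500 or 100 nM).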

Platelet [6] = assay: Inhibition of ADP-induced platelet aggregation in human platelet rich plasma assessed as remaining activity at 500 nM by in-vitro light transmission aggregometry assay; type: functional; method in brief: as §2
[7] = Solubility in basic pH; type: physicochemical
Cytochrome P450 2C9 = Cytochrome P450 2C9 (Homo sapiens, UniProt P11712); assay: Inhibition of CYP2C9 in human liver microsomes assessed as reduction in diclofenac 4'-hydroxylation; type: ADME
Cytochrome P450 3A4 [8] = biological target: T1, Cytochrome P450 3A4 (Homo sapiens, UniProt P08684); assay: Inhibition of CYP3A4 in human liver microsomes assessed as reduction in testosterone 6beta-hydroxylation; type: ADME
[9] = Cmax in Wistar rat at 10 mg/kg, po; type: ADME, organism-based; design: dose 10 mg/kg, route oral; conditions: Wistar, in vivo; method in brief: as §1
[10] = Clearance in Wistar rat at 1 mg/kg, iv; type: ADME, organism-based; design: dose 1 mg/kg, route intravenous; conditions: in vivo; method in brief: as §1
P2Y purinoceptor 12 = P2Y purinoceptor 12 (Homo sapiens, UniProt Q9H244); assay: Displacement of [3H]-2-methyl-thio-adenosine 5'-diphosphate from human recombinant P2Y12 expressed in CHO cell membranes by scintillation counting method
Method in brief: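 CHO cells expressing recombinant P2Y₁₂ receptors, incubated with tritium-labeled 2-methyl-thio-adenosine 5'-diphosphate plus test compound; IC₅₀ from displacement curves, each point in triplicate; reference compound run with every compound set, and set re-analyzed if its IC₅₀ fell outside pre-set 95% confidence interval.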

Liver microsome [11] = assay: Metabolic stability assay in human liver microsomes assessed as parent drug disappearance at 1 uM after 20 mins by HPLC and mass spectrometry method; type: ADME
Cytochrome P450 3A4 [12] = biological target: T1, Cytochrome P450 3A4; assay: Inhibition of CYP3A4 in human liver microsomes assessed as reduction in midazolam 1'-hydroxylation; type: ADME
[13] = Volume of distribution at steady state in Wistar rat at 1 mg/kg, iv or 10 mg/kg, po; type: ADME, organism-based; conditions: in vivo, read-out: Vdss; method in brief: as §1
[14] = AUC in Wistar rat at 10 mg/kg, po; type: ADME, organism-based, Plasma; design: dose 10 mg/kg, route oral; conditions: Wistar, plasma; method in brief: as §1
[15] = biological target: Voltage-gated inwardly rectifying potassium channel KCNH2 (Homo sapiens, UniProt Q12809); assay: Inhibition of human ERG expressed in HEK cells by patch-clamp assay; type: cell-based; conditions: hek293
Cytochrome P450 2D6 = Cytochrome P450 2D6 (Homo sapiens, UniProt P10635); assay: Inhibition of CYP2D6 in human liver microsomes assessed as reduction in dextromethorphan-O demethylation; type: ADME
Platelet [16] = assay: Inhibition of ADP-induced platelet aggregation in human platelet rich plasma by in-vitro light transmission aggregometry assay; type: functional
Method in brief: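 Human platelet-rich plasma incubated with compound, aggregation induced by 3 µM ADP and read by light transmission aggregometry; IC₅₀ derived from concentration–response curve.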

[17] = Potency shift, ratio of IC50 for inhibition of ADP-induced platelet aggregation in human platelet rich plasma to IC50 for displacement of [3H]-2-methyl-thio-adenosine 5'-diphosphate from human recombinant P2Y12 expressed in CHO cell membranes
[18] = Protein binding in human plasma; type: ADME, cell-free; conditions: read-out: PPB (converted)
Platelet [19] = assay: Inhibition of ADP-induced platelet aggregation in human platelet rich plasma assessed as remaining activity at 1000 nM by in-vitro light transmission aggregometry assay; type: functional; method in brief: as §2

T1 sequence (P08684 whole entry): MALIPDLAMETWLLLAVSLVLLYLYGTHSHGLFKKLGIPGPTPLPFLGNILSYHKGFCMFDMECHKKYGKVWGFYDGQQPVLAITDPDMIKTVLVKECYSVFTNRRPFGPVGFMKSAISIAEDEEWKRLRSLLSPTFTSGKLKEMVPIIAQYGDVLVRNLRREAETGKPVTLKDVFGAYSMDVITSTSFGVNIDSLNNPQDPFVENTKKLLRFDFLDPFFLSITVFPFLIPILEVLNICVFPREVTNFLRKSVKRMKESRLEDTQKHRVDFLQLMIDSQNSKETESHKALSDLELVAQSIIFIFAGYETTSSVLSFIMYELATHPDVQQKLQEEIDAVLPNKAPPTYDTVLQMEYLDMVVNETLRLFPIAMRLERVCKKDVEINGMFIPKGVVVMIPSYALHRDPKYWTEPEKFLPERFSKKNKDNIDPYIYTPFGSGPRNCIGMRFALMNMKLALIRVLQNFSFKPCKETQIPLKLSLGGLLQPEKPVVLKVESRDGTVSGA
Chain of Cytochrome P450 2C9 (P11712 whole entry): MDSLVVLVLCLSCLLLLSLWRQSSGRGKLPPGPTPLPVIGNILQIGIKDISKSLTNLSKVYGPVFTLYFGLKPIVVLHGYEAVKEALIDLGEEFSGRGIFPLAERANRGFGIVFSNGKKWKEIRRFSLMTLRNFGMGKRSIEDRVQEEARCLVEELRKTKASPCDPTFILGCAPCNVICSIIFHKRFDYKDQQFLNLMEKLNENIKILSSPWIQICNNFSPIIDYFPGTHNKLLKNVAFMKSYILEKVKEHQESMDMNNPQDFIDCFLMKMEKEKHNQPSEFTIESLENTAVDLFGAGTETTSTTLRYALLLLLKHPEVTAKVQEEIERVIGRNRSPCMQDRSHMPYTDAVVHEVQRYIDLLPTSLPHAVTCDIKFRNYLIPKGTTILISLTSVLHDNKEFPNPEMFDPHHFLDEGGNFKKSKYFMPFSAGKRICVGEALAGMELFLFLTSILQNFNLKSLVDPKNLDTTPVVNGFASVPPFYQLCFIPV
Chain of Cytochrome P450 2D6 (P10635 whole entry): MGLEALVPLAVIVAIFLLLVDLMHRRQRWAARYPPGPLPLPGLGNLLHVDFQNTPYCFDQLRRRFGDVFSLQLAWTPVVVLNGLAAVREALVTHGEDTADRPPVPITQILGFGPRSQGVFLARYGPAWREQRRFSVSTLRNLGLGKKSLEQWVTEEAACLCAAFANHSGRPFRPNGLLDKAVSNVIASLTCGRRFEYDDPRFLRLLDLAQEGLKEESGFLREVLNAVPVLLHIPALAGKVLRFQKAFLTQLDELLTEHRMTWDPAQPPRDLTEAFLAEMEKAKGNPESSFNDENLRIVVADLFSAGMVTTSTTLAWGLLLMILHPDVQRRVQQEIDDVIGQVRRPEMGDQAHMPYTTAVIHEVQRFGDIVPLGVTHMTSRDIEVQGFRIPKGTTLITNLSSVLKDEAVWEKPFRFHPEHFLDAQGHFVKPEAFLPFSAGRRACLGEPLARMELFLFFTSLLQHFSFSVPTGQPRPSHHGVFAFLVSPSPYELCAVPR
Chain of Voltage-gated inwardly rectifying potassium channel KCNH2 (Q12809 whole entry): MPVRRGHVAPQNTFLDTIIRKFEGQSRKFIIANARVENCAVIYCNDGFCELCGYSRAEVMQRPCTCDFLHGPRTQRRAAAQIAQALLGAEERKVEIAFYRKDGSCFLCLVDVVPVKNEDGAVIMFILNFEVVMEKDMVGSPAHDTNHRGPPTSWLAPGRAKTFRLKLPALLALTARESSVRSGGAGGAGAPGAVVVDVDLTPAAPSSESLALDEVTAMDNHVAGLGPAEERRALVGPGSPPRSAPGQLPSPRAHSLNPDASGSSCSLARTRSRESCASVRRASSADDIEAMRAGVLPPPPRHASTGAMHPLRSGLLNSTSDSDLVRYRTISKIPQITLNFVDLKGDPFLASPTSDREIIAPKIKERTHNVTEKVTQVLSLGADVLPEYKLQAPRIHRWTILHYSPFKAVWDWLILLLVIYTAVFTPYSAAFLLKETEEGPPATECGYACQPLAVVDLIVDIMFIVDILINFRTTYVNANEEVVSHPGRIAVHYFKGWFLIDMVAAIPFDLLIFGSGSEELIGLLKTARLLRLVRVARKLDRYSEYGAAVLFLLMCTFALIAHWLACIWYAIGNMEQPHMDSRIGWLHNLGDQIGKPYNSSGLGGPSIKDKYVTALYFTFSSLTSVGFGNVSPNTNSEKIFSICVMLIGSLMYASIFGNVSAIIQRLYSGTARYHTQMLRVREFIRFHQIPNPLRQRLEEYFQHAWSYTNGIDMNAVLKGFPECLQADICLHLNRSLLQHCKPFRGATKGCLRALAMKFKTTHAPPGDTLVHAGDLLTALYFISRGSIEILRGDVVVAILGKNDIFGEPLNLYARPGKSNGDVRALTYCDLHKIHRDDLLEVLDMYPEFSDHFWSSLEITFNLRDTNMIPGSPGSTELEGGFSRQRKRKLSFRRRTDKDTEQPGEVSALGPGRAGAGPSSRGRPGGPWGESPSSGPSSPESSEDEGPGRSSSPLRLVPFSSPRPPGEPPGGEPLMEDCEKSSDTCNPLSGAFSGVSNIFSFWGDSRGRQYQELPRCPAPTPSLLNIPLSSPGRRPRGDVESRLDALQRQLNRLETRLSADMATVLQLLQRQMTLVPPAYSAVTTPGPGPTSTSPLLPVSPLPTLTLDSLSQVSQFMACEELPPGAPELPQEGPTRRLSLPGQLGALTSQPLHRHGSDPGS
Chain of P2Y purinoceptor 12 (Q9H244 whole entry): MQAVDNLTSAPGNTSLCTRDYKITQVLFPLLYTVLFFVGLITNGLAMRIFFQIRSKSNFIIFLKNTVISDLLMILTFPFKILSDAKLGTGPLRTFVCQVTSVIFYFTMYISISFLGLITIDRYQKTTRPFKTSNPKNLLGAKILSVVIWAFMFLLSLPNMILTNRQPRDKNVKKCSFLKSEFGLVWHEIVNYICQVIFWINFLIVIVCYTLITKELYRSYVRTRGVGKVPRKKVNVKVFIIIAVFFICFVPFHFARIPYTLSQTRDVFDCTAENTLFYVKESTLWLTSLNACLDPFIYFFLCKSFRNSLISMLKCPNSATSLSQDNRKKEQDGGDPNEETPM

Row | Stability (Liver microsome [1]) | solubility [3] | solubility [7] | inhibition (INH) (Cytochrome P450 2C9) | inhibition (INH) (Cytochrome P450 3A4 [8]) | IC50 (P2Y purinoceptor 12) | Stability (Liver microsome [11]) | inhibition (INH) (Cytochrome P450 3A4 [12]) | inhibition (INH) (Cytochrome P450 2D6) | fraction unbound [18] | IC50 (Platelet [16]; Homo sapiens, Platelet, Plasma) | SMILES | Activity (Platelet [5]) | Activity (Platelet [6]) | inhibition (INH) [15] | Ratio IC50 [17] | Activity (Platelet [19]) | also measured
1 | Stable | soluble | soluble | Not Active | Not Active | 46 nM | Stable | Not Active | Not Active |  |  | CCOC(=O)N1CCN(C(=O)[C@H](CCC(=O)O)NC(=O)c2cc(N3CCN(C)CC3)nc(-c3ccccc3)n2)CC1 | <70% | <30% | Not Active |  |  | bioavailability [2]: 3%; half-life [4]: 18 min; Cmax [9]: 192 nM; clearance [10]: 49 mL/min/kg; Vd [13]: 0.8 L/kg; AUC [14]: 0.164 µM·h
2 |  |  |  |  |  | 15 nM |  |  |  | 0.034 |  | CCOC(=O)N1CCN(C(=O)[C@H](CCC(=O)O)NC(=O)c2cc([C@H]3C[C@@H]3COC)nc(-c3ccccc3)n2)CC1 |  |  |  | 5.8 |  | IC50 (Platelet [16]; platelet): 87 nM
3 | Stable | soluble | soluble | Not Active | Not Active | 218 nM | Stable | Not Active | Not Active | 0.128 | 264 nM | CCOC(=O)N1CCN(C(=O)[C@H](CCC(=O)O)NC(=O)c2cc(CCCO)nc(-c3ccccc3)n2)CC1 | <70% | <30% | Not Active | 1.2 |  | 
4 | Stable | soluble | soluble | Not Active | Not Active | 162 nM | Stable | Not Active | Not Active | 0.015 | 3820 nM | CCCNc1cc(C(=O)N[C@@H](CCC(=O)O)C(=O)N2CCN(C(=O)OCC)CC2)nc(-c2ccccc2)n1 |  |  | Not Active | 24 |  | 
5 | Stable | soluble | soluble | Not Active | Not Active | 35 nM | Stable | Not Active | Not Active |  | 118 nM | CCOC(=O)N1CCN(C(=O)[C@H](CCC(=O)O)NC(=O)c2cc(C(C)(C)O)nc(-c3ccccc3)n2)CC1 | <70% | <30% | Not Active | 3.4 |  | Cmax [9]: 56.1 nM; AUC [14]: 0.109 µM·h
6 | Stable | soluble | soluble | Not Active | Not Active | 40 nM | Stable | Not Active | Not Active |  | 171 nM | CCOC(=O)N1CCN(C(=O)[C@H](CCC(=O)O)NC(=O)c2cc(C3CCC(O)CC3)nc(-c3ccccc3)n2)CC1 (some centres undefined) | <70% | <30% | Not Active | 4.3 |  | Cmax [9]: 46.3 nM; AUC [14]: 0.0782 µM·h
7 | Stable | soluble | soluble | Not Active | Not Active | 52 nM | Stable | Not Active | Not Active |  | 1140 nM | CCOC(=O)N1CCN(C(=O)[C@H](CCC(=O)O)NC(=O)c2cc(C(C)C)nc(-c3ccccc3)n2)CC1 |  | >60% | Not Active | 22 | >30% | 
8 | Stable | soluble | soluble | Not Active | Not Active | 11 nM | Stable | Not Active | Not Active |  |  | CCOC(=O)N1CCN(C(=O)[C@H](CCC(=O)O)NC(=O)c2cc(-c3ccsc3)nc(-c3ccccc3)n2)CC1 |  | >60% | Not Active |  | >30% | 
9 | Stable | soluble | soluble | Not Active | Not Active | 25 nM | Stable | Not Active | Not Active | 0.085 | 58 nM | CCOC(=O)N1CCN(C(=O)[C@H](CCC(=O)O)NC(=O)c2cc(N[C@@H]3CCOC3)nc(-c3ccccc3)n2)CC1 | <70% | <30% | Not Active | 2.3 |  | 
10 | Stable | soluble | soluble | Not Active | Not Active |  | Stable | Not Active | Not Active | 0.007 | 1930 nM | CCCCc1cc(C(=O)N[C@@H](CCC(=O)O)C(=O)N2CCN(C(=O)OCC)CC2)nc(-c2ccccc2)n1 |  | >60% | Not Active | 20 | >30% | 
11 | Stable | soluble | soluble | Not Active | Not Active | 36 nM | Stable | Not Active | Not Active |  | 2050 nM | CCOC(=O)N1CCN(C(=O)[C@H](CCC(=O)O)NC(=O)c2cc(C(C)(C)C)nc(-c3ccccc3)n2)CC1 |  | >60% | Not Active | 57 | >30% | 
12 | Stable | soluble | soluble | Not Active | Not Active | 59.5 nM | Stable | Not Active | Not Active | 0.003 | 3230 nM | CCOC(=O)N1CCN(C(=O)[C@H](CCC(=O)O)NC(=O)c2cc(C3CC3)nc(-c3ccccc3)n2)CC1 |  |  | Not Active | 54 |  | 
13 | Stable | soluble | soluble | Not Active | Not Active | 198 nM | Stable | Not Active | Not Active |  |  | CCOC(=O)N1CCN(C(=O)[C@H](CCC(=O)O)NC(=O)c2cc(NCCC(=O)O)nc(-c3ccccc3)n2)CC1 |  | >60% | Not Active |  | >30% | 
14 | Stable | soluble | soluble | Not Active | Not Active | 3 nM | Stable | Not Active | Not Active |  | 21 nM | CCCCOC(=O)N1CCN(C(=O)[C@H](CCC(=O)O)NC(=O)c2cc(N3CC[C@H](OC)C3)nc(-c3ccccc3)n2)CC1 |  |  | Not Active | 7 |  | bioavailability [2]: 9%; half-life [4]: 72 min; Cmax [9]: 1690 nM; clearance [10]: 24 mL/min/kg; Vd [13]: 0.5 L/kg; AUC [14]: 1.17 µM·h

Source: ChEMBL document CHEMBL3351863, “Optimization of 2-phenyl-pyrimidine-4-carboxamides towards potent, orally bioavailable and selective P2Y(12) antagonists for inhibition of platelet aggregation” (Bioorg Med Chem Lett, 2014)
